# Data as given in ChEMBL document CHEMBL4425113, “Chromenopyrazole, a Versatile Cannabinoid Scaffold with in Vivo Activity in a Model of Multiple Sclerosis” (J Med Chem, 2016).
# Calls of active or inactive are those of the source. The rule behind the calls is not given here.
# Organism: Homo sapiens
# Assay: Selectivity ratio of Ki for human CB2 receptor to Ki for human CB1 receptor
# Settings: not given
row,Compound,Ratio Ki
1,CCCCCCC(C)(C)c1cc(OCc2ccccc2)c2c(c1)OC(C)(C)c1cn[nH]c1-2,4.2
2,CCCCCCC(C)(C)c1cc(O)c2c(c1)OC(C)(C)c1cnn(CCO)c1-2,19.1
3,CCCCCCC(C)(C)c1cc(O)c2c(c1)OC(C)(C)c1cn(C)nc1-2,> 2500
4,CCCCCCC(C)(C)c1cc(O)c2c(c1)OC(C)(C)c1cn(CC)nc1-2,> 2000
5,CCCCCCC(C)(C)c1cc(O)c2c(c1)OC(C)(C)c1cn[nH]c1-2,> 1400

# Molecular target: T1, Cannabinoid receptor 2 (Homo sapiens, UniProt P34972)
# Assay: Partial agonist activity at human CB2 receptor expressed in HEK293 cell membranes assessed as inhibition of forskolin-stimulated cAMP accumulation at 1 uM after 60 mins by HTRF assay
# Assay type: functional, cell-based
# Settings: not given
# How it was run: (§1)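 HEK293 cells stably expressing hCB2, 5.000 cells/well, forskolin-stimulated; Lance-Ultra TR-FRET cAMP kit, 60 min room temperature with HTRF reagents; 665/620 nm ratio converted to cAMP via standard curve; forskolin level set to 100%.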
# T1 sequence (P34972 whole entry): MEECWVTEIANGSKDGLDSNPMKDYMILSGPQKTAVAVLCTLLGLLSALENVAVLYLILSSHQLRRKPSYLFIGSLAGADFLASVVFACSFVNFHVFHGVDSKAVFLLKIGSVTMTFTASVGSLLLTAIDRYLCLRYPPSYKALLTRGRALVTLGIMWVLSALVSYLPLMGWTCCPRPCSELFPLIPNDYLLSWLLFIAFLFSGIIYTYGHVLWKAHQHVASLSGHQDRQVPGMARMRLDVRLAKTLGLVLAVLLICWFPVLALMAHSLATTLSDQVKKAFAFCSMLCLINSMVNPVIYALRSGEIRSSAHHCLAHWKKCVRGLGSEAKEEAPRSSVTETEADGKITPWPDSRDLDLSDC
row,Compound,inhibition
1,CCCCCCC(C)(C)c1cc(OCc2ccccc2)c2c(c1)OC(C)(C)c1cn[nH]c1-2,Active
2,CCCCCCC(C)(C)c1cc(OC)c2c(c1)OC(C)(C)c1cnn(CC)c1-2,Active
3,CCCCCCC(C)(C)c1cc(OCCCO)c2c(c1)OC(C)(C)c1cn[nH]c1-2,Active
4,CCCCCCC(C)(C)c1cc(OC)c2c(c1)OC(C)(C)c1cn(CC)nc1-2,Active
5,CCCCCCC(C)(C)c1cc(OCCCBr)c2c(c1)OC(C)(C)c1cn(C)nc1-2,Active

# Molecular target: T1, Cannabinoid receptor 2
# Assay: Partial agonist activity at human CB2 receptor expressed in HEK293 cell membranes assessed as inhibition of forskolin-stimulated cAMP accumulation at 200 nM after 60 mins by HTRF assay
# Assay type: functional, cell-based
# Settings: not given
# How it was run: as §1
row,Compound,inhibition
1,CCCCCCC(C)(C)c1cc(OCc2ccccc2)c2c(c1)OC(C)(C)c1cn[nH]c1-2,Active
2,CCCCCCC(C)(C)c1cc(OC)c2c(c1)OC(C)(C)c1cnn(CC)c1-2,Active
3,CCCCCCC(C)(C)c1cc(OCCCO)c2c(c1)OC(C)(C)c1cn[nH]c1-2,Active
4,CCCCCCC(C)(C)c1cc(OC)c2c(c1)OC(C)(C)c1cn(CC)nc1-2,Active
5,CCCCCCC(C)(C)c1cc(OCCCBr)c2c(c1)OC(C)(C)c1cn(C)nc1-2,Active

# Organism: Homo sapiens
# Assay: Selectivity ratio of Ki for human CB1 receptor to Ki for human CB2 receptor
# Settings: not given
# How it was run: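 Membranes from cells transfected with hCB1 (8 μg/well; Tris 50 mM, MgCl2 5 mM, EDTA 2.5 mM, BSA 0.5 mg/mL, pH 7.4) or hCB2 (4 μg/well; EGTA 2.5 mM, BSA 1 mg/mL, pH 7.5); [3H]CP55940, 90 min at 30 °C. […] Nonspecific binding 10 μM WIN55212-2; GF/C filtration, scintillation; ≥3 experiments in triplicate.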
row,Compound,Ratio Ki
1,CCCCCCC(C)(C)c1cc(OC)c2c(c1)OC(C)(C)c1cnn(CC)c1-2,31.6
2,CCCCCCC(C)(C)c1cc(OCCCO)c2c(c1)OC(C)(C)c1cn[nH]c1-2,17.3
3,CCCCCCC(C)(C)c1cc(OC)c2c(c1)OC(C)(C)c1cn(CC)nc1-2,31.8
4,CCCCCCC(C)(C)c1cc(OCCCBr)c2c(c1)OC(C)(C)c1cn(C)nc1-2,19.1

# Molecular target: T2, Cannabinoid receptor 1 (Homo sapiens, UniProt P21554)
# Assay: Agonist activity at human CB1 receptor expressed in HEK293 cell membranes assessed as induction of [35S]-GTPgammaS binding after 60 mins by liquid scintillation spectrometric method
# Assay type: functional
# Settings: not given
# T2 sequence (P21554 whole entry): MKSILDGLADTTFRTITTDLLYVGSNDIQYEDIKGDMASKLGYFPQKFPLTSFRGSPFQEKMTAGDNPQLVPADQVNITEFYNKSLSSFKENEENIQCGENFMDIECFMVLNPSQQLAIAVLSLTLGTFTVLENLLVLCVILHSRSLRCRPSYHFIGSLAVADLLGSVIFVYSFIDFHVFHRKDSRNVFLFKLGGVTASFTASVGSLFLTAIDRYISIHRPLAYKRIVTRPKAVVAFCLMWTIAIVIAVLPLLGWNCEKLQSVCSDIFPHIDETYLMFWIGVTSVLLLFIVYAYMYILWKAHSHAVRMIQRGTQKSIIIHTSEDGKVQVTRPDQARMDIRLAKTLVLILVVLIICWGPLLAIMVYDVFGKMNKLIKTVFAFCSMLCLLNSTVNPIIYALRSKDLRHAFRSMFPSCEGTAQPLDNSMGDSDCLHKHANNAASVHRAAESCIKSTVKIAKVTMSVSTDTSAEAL
row,Compound,EC50
1,CCCCCCC(C)(C)c1cc(OCc2ccccc2)c2c(c1)OC(C)(C)c1cn[nH]c1-2,0.191 µM

# Tested on: not listed separately
# Assay: Binding affinity to PDEA modified AGP (unknown origin) at 40 uM by surface plasmon resonance method
# Assay type: ADME
# Settings: human, isolated protein
row,Compound,PB
1,CCCCCCC(C)(C)c1cc(OCCCO)c2c(c1)OC(C)(C)c1cn[nH]c1-2,Active
2,CCCCCCC(C)(C)c1cc(OC)c2c(c1)OC(C)(C)c1cn(CC)nc1-2,Active
3,CCCCCCC(C)(C)c1cc(OCCCBr)c2c(c1)OC(C)(C)c1cn(C)nc1-2,Active

# Molecular target: T2, Cannabinoid receptor 1
# Assay: biochemical
# Assay type: cell-based, HEK293
# Settings: not given
row,Compound,Ki
1,CCCCCCC(C)(C)c1cc(OCc2ccccc2)c2c(c1)OC(C)(C)c1cn[nH]c1-2,0.0224 µM
2,CCCCCCC(C)(C)c1cc(OC)c2c(c1)OC(C)(C)c1cnn(CC)c1-2,5.04 µM
3,CCCCCCC(C)(C)c1cc(OCCCO)c2c(c1)OC(C)(C)c1cn[nH]c1-2,0.45 µM
4,CCCCCCC(C)(C)c1cc(O)c2c(c1)OC(C)(C)c1cnn(CCO)c1-2,0.0191 µM
5,CCCCCCC(C)(C)c1cc(OC)c2c(c1)OC(C)(C)c1cn(CC)nc1-2,2.93 µM
6,CCCCCCC(C)(C)c1cc(OCCCBr)c2c(c1)OC(C)(C)c1cn(C)nc1-2,1.48 µM

# Same assay, conditions: hek293
row,Compound,Ki
1,CCCCCCC(C)(C)c1cc(O)c2c(c1)OC(C)(C)c1cn(C)nc1-2,0.0142 µM
2,CCCCCCC(C)(C)c1cc(O)c2c(c1)OC(C)(C)c1cn(CC)nc1-2,0.0186 µM
3,CCCCCCC(C)(C)c1cc(O)c2c(c1)OC(C)(C)c1cn[nH]c1-2,0.0285 µM

# Molecular target: T1, Cannabinoid receptor 2
# Assay: Displacement of [3H]-CP55940 from human CB2 receptor expressed in HEK293 cell membranes after 90 mins by liquid scintillation counting method
# Settings: not given
row,Compound,Ki
1,CCCCCCC(C)(C)c1cc(OCc2ccccc2)c2c(c1)OC(C)(C)c1cn[nH]c1-2,0.0933 µM
2,CCCCCCC(C)(C)c1cc(OC)c2c(c1)OC(C)(C)c1cnn(CC)c1-2,0.159 µM
3,CCCCCCC(C)(C)c1cc(OCCCO)c2c(c1)OC(C)(C)c1cn[nH]c1-2,0.026 µM
4,CCCCCCC(C)(C)c1cc(O)c2c(c1)OC(C)(C)c1cnn(CCO)c1-2,0.366 µM
5,CCCCCCC(C)(C)c1cc(OC)c2c(c1)OC(C)(C)c1cn(CC)nc1-2,0.0926 µM
6,CCCCCCC(C)(C)c1cc(OCCCBr)c2c(c1)OC(C)(C)c1cn(C)nc1-2,0.0773 µM
